SR-BI DiI inh = inhibitors of mouse SR-BI mediated HDL lipid uptake | inhibition, % at 12.5 µM | ldlA[mSR-BI] CHO cells, DiI-HDL uptake fluorescence, 3 h | 0.96% of 320,000 active | AID 488896;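 active = mean replicate inhibition of at least 70% and a set share of replicates each scoring 70 or more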;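 note: 0% = median of neutral control wells and 100% = median of positive control wells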
SMARCA2 activ = SMARCA2 function activation, primary screen; MG213 cells, MMTV-luciferase reporter, dexamethasone, overnight; activation, % at 9.1 µM; 1% of 370,000 active; in the data active = activation above about 7.8%;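 note: 0% = vehicle wells and 100% = reference activator wells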
SR-BI DiI-HDL act = activators of SR-BI mediated HDL lipid uptake; 0.096% of 320,000 active; activation, % at 12.5 µM; CHO ldlA[mSR-BI] cells, DiI-HDL uptake fluorescence, 3 h; 100 = double the neutral-control signal;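 active = mean replicate activation of at least 60% and every replicate at or above 60%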;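 note: 0% = median plate neutral-control signal and 100% = twice that signal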
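Material – SR-BI-overexpressing, LDLR-lacking CHO cells · Medium – BSA-supplemented, HEPES-buffered Ham's F12, pH 7.4 · Doses – single concentration · Times – compound with DiI-HDL co-incubation, 3 h at 37 °C · Measured by – bottom-read fluorescence, 550/595 nm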
AHR activator = activates the human aryl hydrocarbon receptor; P35869; AHR-responsive luciferase reporter cells, luminescence; activation, % at 5 µM; 2.5% of 320,000 active; AID 2796; in the data active = activation above about 47%;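 note: 0% = vehicle wells and 100% = reference agonist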
Hep lipid drop = hepatic lipid droplet formation modulation | AID 1656 | inhibition, % at 6.5 µM | AML12 mouse hepatocytes, oleate lipid droplets, BODIPY imaging | 0.4% of 240,000 active;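 active = lipid droplet intensity inhibited by at least 50%, with more than 500 cells counted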
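Assay system: AML12 mouse liver cells | Compound: 6.5 µM single-point dosing | Schedule: Overnight exposure | Technique: Fluorescence imaging, 20x objective, two fields per well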
Yeast superoxide = lowers age-related superoxide in aged yeast cells | S. cerevisiae aged cells, superoxide DHE fluorescence; hits give low values | superoxide response (% of plate mean), % at 10 µM | 0.18% of 330,000 active | AID 2690;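 active = superoxide response under a set limit, about three screen SD below normal, cut at about 65% in these data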;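 note: yeast aged for seven days with compound at 30 °C before DHE staining; 100% = average MFI of all compound-treated wells on the plate with controls excluded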
Active calls of the source: *. Compounds with a hit are over-represented: about 4.3% of the library has one in this group of screens.

Results for COc1cc2c(cc1NC(=O)Nc1cccc(C)c1)oc1ccccc12 ?
SR-BI DiI inh: 87*; SMARCA2 activ: -1; SR-BI DiI-HDL act: -87; AHR activator: -5; Hep lipid drop: -10; Yeast superoxide: 98

How did CC(C)C[C@H]1COc2cc(Br)ccc2S(=O)(=O)N1Cc1cn(Cc2ccc(F)cc2)nn1 do in these assays?
SMARCA2 activ: 0

How did O=C(c1ccco1)N1CCN(C(=O)C2CC2)CC1 do in these assays?
SR-BI DiI inh: -67; SMARCA2 activ: 1; SR-BI DiI-HDL act: 67*; AHR activator: 2; Hep lipid drop: -5; Yeast superoxide: 94

What do the screens show for `O=C(C=Cc1ccc(O)c(O)c1)NCC(=O)NC(Cc1ccccc1)C(=O)O` (configuration not stated)?
SMARCA2 activ: -1

Results for C=CCN1C(C(=O)OC)CN(Cc2cn(CCC3OCCO3)nn2)CCS1(=O)=O (configuration not stated) ?
SMARCA2 activ: -4

Results for CCCN(CCC)CCN1CCN(C(=O)[C@H](CCc2ccccc2)NC(=O)[C@H]2O[C@@H](n3cnc4c(N)ncnc43)[C@H](O)[C@@H]2O)CC1 ?
SMARCA2 activ: -4

What do the screens show for `COc1ccccc1-n1c(SCC(=O)Nc2cc(C)on2)nc2c([nH]c3ccccc32)c1=O`?
SR-BI DiI inh: 23; SMARCA2 activ: -1; SR-BI DiI-HDL act: -23; AHR activator: 68*; Hep lipid drop: -10; Yeast superoxide: 100

What do the screens show for `CN1CCN(c2nc(-c3ccccc3O)nc3ccccc23)CC1`?
SR-BI DiI inh: 30; SMARCA2 activ: 3; SR-BI DiI-HDL act: -30; AHR activator: 19; Hep lipid drop: 1; Yeast superoxide: 96

Results for COCCn1c(SCC(=O)Nc2ccc(NC(=O)c3ccco3)c(OC)c2)nc2ccccc2c1=O ?
SR-BI DiI inh: 74*; SMARCA2 activ: -4; SR-BI DiI-HDL act: -74; AHR activator: -1; Hep lipid drop: 17; Yeast superoxide: 89

Results for COc1ccc(OCc2nn3c(-c4ccccc4)nnc3s2)cc1 ?
SMARCA2 activ: -6

What do the screens show for `COCC(=O)N(C)[C@H]1C[C@H]2c3[nH]c4c(-c5ccc6c(c5)OCO6)cccc4c3CCN2C(=O)[C@H]1[C@H](C)O`?
SMARCA2 activ: 0

What do the screens show for `CCn1nc(C)c(/C=N/NC(=O)c2c[nH]c3ccccc23)c1C`?
SR-BI DiI inh: -18; SMARCA2 activ: 0; SR-BI DiI-HDL act: 18; AHR activator: 99*; Hep lipid drop: 20; Yeast superoxide: 101

Results for CSC1=NC(C(Cl)(Cl)Cl)N=C(c2ccc(C)cc2)N1 (configuration not stated) ?
SR-BI DiI inh: 1; SMARCA2 activ: -5; SR-BI DiI-HDL act: -1; AHR activator: 67*; Hep lipid drop: inconclusive; Yeast superoxide: 70

How did NC(=O)c1oc2ccccc2c1NC(=O)c1ccco1 do in these assays?
SR-BI DiI inh: -9; SMARCA2 activ: 3; SR-BI DiI-HDL act: 9; AHR activator: 47*; Hep lipid drop: 2; Yeast superoxide: 90

What do the screens show for `Cc1ccc(O)c(NC(=O)c2ccco2)c1`?
SR-BI DiI inh: -6; SMARCA2 activ: 3; SR-BI DiI-HDL act: 6; AHR activator: 11; Hep lipid drop: 5; Yeast superoxide: 102

Results for O=C(NC1CCCCN(Cc2ccc(Cl)cc2)C1=O)C(c1ccccc1)c1ccccc1 (configuration not stated) ?
SMARCA2 activ: 0

How did COc1cc(OC)cc(OCC(O)Cn2ccnc2)c1 (configuration not stated) do in these assays?
SR-BI DiI inh: -5; SMARCA2 activ: -1; SR-BI DiI-HDL act: 5; AHR activator: 53*; Yeast superoxide: 98

How did O=C(N[C@@H]1C[C@@H]2O[C@@H](CO)CC[C@@H]2O[C@@H]1CCc1ccc(-c2cccnc2)cc1)c1cccc(F)c1 do in these assays?
SMARCA2 activ: -4

What do the screens show for `O=C(CNc1ccccc1)N/N=C/c1cc([N+](=O)[O-])ccc1N1CCCC1`?
SR-BI DiI inh: 73*; SMARCA2 activ: 1; SR-BI DiI-HDL act: -73; AHR activator: 32; Yeast superoxide: 103

How did CN1C(=O)/C(=C/c2ccccc2OCc2ccc(F)cc2)N(C)C1=S do in these assays?
SR-BI DiI inh: 53; SMARCA2 activ: 6; SR-BI DiI-HDL act: -53; AHR activator: 78*; Hep lipid drop: -5; Yeast superoxide: 106

Assay outcomes: PubChem, several laboratories
